A number with no mark means an inactive call. Records with an inconclusive call do not appear. The source made the active and inactive calls.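 The calls were made as follows, unless noted: active = growth inhibition above 25% in both replicates, a cutoff set 3 SD above the mean; inconclusive = above 25% in only one replicate; inactive = the rest.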

As usually defined, the viability is a read-out of living cells in per cent, often relative to untreated cells. In general, inhibition refers to the change of the read-out against control, counted positive when it falls.

A short description of test [1]: OD615 S. cerevisiae growth inhibition, permissive medium, pilot counter-assay, permissive growth control for S. cerevisiae lifespan shortening project (AID 705). As to conditions: OD615, 24 h, at 10 µM, stronger effect = higher value. An outline of the steps: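 Timing: 24 h exposure, 30 °C / Material: Saccharomyces cerevisiae strain carrying genetically modified DeaD replicative-lifespan system / Signal: OD at 615 nm / Compound: 10 µM single dose, 0.25% DMSO / Medium: SC raffinose/galactose permissive medium / Evaluation: reduction in yeast growth (OD615)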

Test [2] in a line: Restrictive medium S. cerevisiae growth inhibition, OD615, pilot screen of yeast lifespan reduction project, restrictive growth control (AID 706;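 active = growth inhibition above a set limit, 3 SD over mean compound inhibition, in both replicates, cut at about 43% in these data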;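 also: modified DeaD lifespan yeast strain shifted to restrictive glucose medium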). The settings on record: OD615, 48 h, at 10 µM, stronger effect = higher value. An outline of the steps:
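System: Engineered S. cerevisiae DeaD strain | Detection: OD615 | Buffer or medium: CSMM-D glucose medium | Doses: 10 µM compound, 0.25% DMSO | Timing: 4 h pre-growth plus 48 h compound exposure, 30 °C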

The nature of test [3]: viability gain of MRP-1-high H69AR cells under doxorubicin, pilot screen, MRP-1 activator project, CellTiter-Glo, duplicate (AID 807;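 active = viability increase at or above a cutoff of the median across tested compounds plus 3 SD, cut at about 8.5% in these data, passing the limit was not always enough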;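 also: compound pretreatment 18-22 h then 72 h combined with doxorubicin; 0% = doxorubicin alone and 100% = vehicle without doxorubicin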). As to conditions: H69AR viability with doxorubicin, CellTiter-Glo luminescence; at 10 µM; stronger effect = higher value. In general terms: Cellular ATP, detected with luciferase, serves as a proxy for viable cell number.
A short description of test [4]: growth suppression of beta-catenin knockout HCT116, pilot screen, human colon tumor cells (AID 823;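 active = cell viability at or below a set limit in both duplicate runs, the limit being the all-compound median minus 4 SD, cut at about 23% in these data, passing the limit was not always enough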;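 also: 0% = wells killed by 20 µM Hyamine and 100% = untreated DMSO cell wells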). As to conditions: CellTiter-Glo, 60 h, at 10 µM, stronger effect = lower value.
Test [5] can be described thus: growth suppression of PTEN-deleted HCT116, pilot screen, cell-based, HCT116 clonal line, CellTiter-Glo (AID 824;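 active = viability at or below 27.92% in each of two runs, the all-compound median minus 4 SD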;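 also: 0% = 20 µM Hyamine control and 100% = vehicle cell control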). As to conditions: 60 h, at 10 µM, stronger effect = lower value.
Test [6] is described as follows: inhibitors of the yeast RAM network, pilot screen, dse1pr::URA3 reporter, 5-FOA selection (AID 869;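 active = inhibition over a set limit, the all-compound mean plus 3 SD, in both replicate runs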;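 also: 0% = DMSO wells with no growth and 100% = 10 µM 1-NA-PP1 with full growth; RAM network block rescues cells from 5-FOA so hits raise OD615 growth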). As to conditions: S. cerevisiae dse1pr::URA3 5-FOA growth, OD615, 2 d; at 10 µM; stronger effect = higher value; strain carries analog-sensitive mutant Cbk1 kinase.
Test [7] can be described thus: RAM signaling pathway blockade in yeast – S. cerevisiae, Pdr1DBD-CYC8 efflux-inhibited sensitized strain, primary screen (AID 1298;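 active = RAM network inhibition above 8.4% in each of two replicates, 3 SD over the compound average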;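 also: 0% = DMSO untreated cells without growth and 100% = 10 µM 1-NA-PP1 full growth; higher means more yeast growth rescued from 5-FOA killing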). As to conditions: S. cerevisiae cbk1-as DSE1-URA3 strain, 5-FOA growth OD615, 2 d; at 50 µM; stronger effect = higher value.

`CCCC1(C(=O)O)NC(c2ccccc2O)C2C(=O)N(Cc3ccccc3)C(=O)C21` (stereo unspecified): the growth inhibition in test [1] is 7.11%; in test [2] it was 6.84%. For the same compound, the viability increase in test [3] was -1.02%. For the same compound, the viability was 97.5% in test [4] and 90.8% in test [5]. In addition, in test [6], the inhibition was 0.45%. Also, the RAM network inhibition in test [7] was 0.88%.

Take `CC(C)c1ccc(C2CC(=O)N3CN(C)CSC3=C2C#N)cc1` (stereo unspecified): the growth inhibition in test [1] was 4.19%; in test [2], 25%. For the same compound, in test [3], the viability increase is -4.3%. In addition, the values for the viability in test [4] and in test [5] were 91.4% and 93.9%, respectively. In addition, the inhibition in test [6] is 1.75%. The RAM network inhibition in test [7] is -0.52%.

In the case of `CCOc1ccc(C(=O)Nc2c3c(nn2-c2ccc(C)cc2)CS(=O)C3)cc1OCC` (stereo unspecified), the growth inhibition is 2.17% in test [1] and -3.32% in test [2]. In addition, the viability increase in test [3] was -1.84%. The values for the viability in test [4] and in test [5] were 97.6% and 104%, respectively. Besides, the inhibition in test [6] is 2.23%. Besides, in test [7], the RAM network inhibition was 8.77%.

For the compound `COC(=O)c1ccccc1NC(=O)C1CCCN(c2nnc(-n3cccc3)s2)C1` (stereo unspecified), the values for the growth inhibition in test [1] and in test [2] were -1.67% and 4.77%, respectively. Moreover, the viability increase in test [3] is -2.28%. For the same compound, the results for the viability in test [4] and in test [5] were 86.2% and 82.2%, respectively. For the same compound, the inhibition in test [6] was 1.65%. Further, in test [7], the RAM network inhibition was 8.61%.

On to `CC(=O)Nc1cc(NC(C)=O)c(CC(C)C)s1`, for which the growth inhibition in test [1] is -6.92%; in test [2], 2.99%. In test [3], the viability increase is -0.12%. The viability was 94.9% in test [4] and 101% in test [5]. Besides, the inhibition in test [6] was 0.44%. In addition, the RAM network inhibition in test [7] is 2.34%.

On to `CCOC(=O)Cc1csc(NC(NC(=O)CC)(C(F)(F)F)C(F)(F)F)n1`, for which the growth inhibition in test [1] was 0.765%; in test [2], -2.19%. Further, the viability increase in test [3] is -0.75%. For the same compound, the viability in test [4] is 99.6%; in test [5] it was 96.7%. For the same compound, in test [6], the inhibition was 3.13%. In test [7], the RAM network inhibition is 6.43%.

`Cc1ccccc1CSc1nnc(Cn2c(=O)sc3ccccc32)n1C`: the growth inhibition was -9.17% in test [1] and 11.4% in test [2]. In test [3], the viability increase is 1.46%. In addition, the viability in test [4] is 95.6%; in test [5], 98.5%. Further, the inhibition in test [6] is 1.81%. The RAM network inhibition in test [7] is 6.66%.

With `CCCCCN=C(C)c1c(O)c2ccccc2oc1=O`, the growth inhibition is 1.51% in test [1] and 1.03% in test [2]. The viability increase in test [3] is 1.19%. Besides, the viability in test [4] is 94.8%; in test [5], 90.7%. The inhibition in test [6] is -0.66%. Also, the RAM network inhibition in test [7] was -1.55%.

For `CCOCCCNC(=O)Cn1cc2c(n1)CCCC2`, the growth inhibition in test [1] was 3.43%; in test [2], 1.36%. For the same compound, the viability increase in test [3] is -0.46%. Further, the results for the viability in test [4] and in test [5] were 105% and 98.8%, respectively. The inhibition in test [6] is 1.91%. The RAM network inhibition in test [7] was 1.03%.

As to `CCOc1ccccc1N1CCN(C(=O)c2cc(C)oc2C)CC1`, the results for the growth inhibition in test [1] and in test [2] were -10.5% and -5.64%, respectively. Besides, the viability increase in test [3] was -3.37%. The viability is 89.2% in test [4] and 93.9% in test [5]. The inhibition in test [6] is 0.04%. The RAM network inhibition in test [7] was 0.7%.

As for `CCc1cc(C(=O)Cc2ccc(F)cc2)c(O)cc1O`, the results for the growth inhibition in test [1] and in test [2] were -1.34% and -3.73%, respectively. Also, the viability increase in test [3] is -3.8%. Moreover, the viability in test [4] is 98.8%; in test [5], 86.5%. For the same compound, the inhibition in test [6] is 0.665%. For the same compound, the RAM network inhibition in test [7] is -2.4%.

On to `CCOC(=O)c1c(C)oc2cc(Br)c(O)c(Br)c12`, for which the values for the growth inhibition in test [1] and in test [2] were -19% and -14.6%, respectively. The viability increase in test [3] was -2.05%. Further, the viability is 93.6% in test [4] and 85.7% in test [5]. Moreover, in test [6], the inhibition was 0.86%. Moreover, the RAM network inhibition in test [7] was 0.68%.

As for `COc1ccc2cc3c(N)nn(C(=O)Cc4ccccc4OC)c3nc2c1`, the growth inhibition was 10.1% in test [1] and 17.7% in test [2]. In addition, the viability increase in test [3] was -8.54%. Besides, the viability in test [4] was 2.78% (active); in test [5], 5.52% (active). Also, in test [6], the inhibition is 0.65%. In addition, in test [7], the RAM network inhibition was 2.84%.

With `COc1ccc(OC)c2c1sc(=NC(=O)C(C)C)n2C`, the figures for the growth inhibition in test [1] and in test [2] were -3.95% and 17.4%, respectively. Moreover, in test [3], the viability increase is -3.34%. For the same compound, the viability in test [4] was 79.2%; in test [5], 74.1%. Moreover, the inhibition in test [6] was 0.575%. Also, in test [7], the RAM network inhibition is 3%.

Regarding `COC(=O)C1=C(C)Nc2ccc(C)cc2S1`, the growth inhibition was 14.1% in test [1] and 29.2% in test [2]. Moreover, the viability increase in test [3] was -2.27%. Also, the figures for the viability in test [4] and in test [5] were 98.8% and 100%, respectively. Further, in test [6], the inhibition was 1.25%. The RAM network inhibition in test [7] is 3.11%.

In the case of `COc1ccc(OC)c(NC(=O)c2cnc3n(c2=O)CCS3)c1`, the growth inhibition is -1.9% in test [1] and -0.45% in test [2]. In addition, the viability increase in test [3] was -1.5%. For the same compound, the viability in test [4] was 100%; in test [5] it was 95.9%. The inhibition in test [6] was 2.48%. Also, in test [7], the RAM network inhibition was 7.21%.

For the compound `CC(=O)Nc1nc2cc3c(cc2s1)OCO3`, the growth inhibition is -3.77% in test [1] and -8.01% in test [2]. Also, the viability increase in test [3] was -1.9%. Also, the viability in test [4] is 96.4%; in test [5], 91.9%. In test [6], the inhibition was 1.81%. In addition, the RAM network inhibition in test [7] is 5.55%.

For `CC(C)CCOC(=O)C1C2C=CC3(CN(Cc4cccs4)C(=O)C13)O2` (stereo unspecified), the results for the growth inhibition in test [1] and in test [2] were -9.53% and 2.99%, respectively. Besides, the viability increase in test [3] was -0.61%. In addition, the viability was 94.3% in test [4] and 91.2% in test [5]. Further, the inhibition in test [6] was 0.305%. Besides, the RAM network inhibition in test [7] is 2.76%.

The record behind these values is PubChem BioAssay.
